For this assay, the target named is T1, NAD-dependent protein deacetylase sirtuin-2 (Homo sapiens) (UniProt Q8IXJ6).
T1 sequence (whole entry): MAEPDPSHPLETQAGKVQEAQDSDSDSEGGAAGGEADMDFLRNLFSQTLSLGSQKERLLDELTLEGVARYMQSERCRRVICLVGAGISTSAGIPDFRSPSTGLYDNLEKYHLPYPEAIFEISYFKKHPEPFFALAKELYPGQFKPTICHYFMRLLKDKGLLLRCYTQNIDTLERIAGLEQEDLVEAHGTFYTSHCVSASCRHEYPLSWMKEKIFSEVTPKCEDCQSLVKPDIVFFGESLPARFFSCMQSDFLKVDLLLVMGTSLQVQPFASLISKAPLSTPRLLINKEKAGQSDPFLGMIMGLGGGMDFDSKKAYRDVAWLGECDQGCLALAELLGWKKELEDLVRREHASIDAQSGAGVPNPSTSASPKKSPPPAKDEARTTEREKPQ
Description: Inhibition of recombinant human C-terminal His-tagged SIRT2 (50 to 389 end residues) expressed in Escherichia coli at 10 uM using p53 derived (379 to 382 residues) fluorogenic peptide substrate RHKK(Ac)-AMC preincubated for 10 mins followed by substrate addition in presence of NAD+ by fluorescence assay relative to control. The essentials:
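Two-step fluorogenic assay with p53 379–382 RHKK(Ac)-AMC. Compound (from 10 mM DMSO stock) preincubated ~10 min with human SIRT before substrate addition. Developer then releases fluorophore, read at ex 360/em 460 nm.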
Broadly, the inhibition is the drop in the measured response relative to a control, in per cent. For the molecule `O=c1c2c3c(sc2ncn1Cc1cccc2ccccc12)CC(NC1CCOCC1)CC3` (stereo not drawn), the inhibition was found to be 59%.

Regarding `COc1ccccc1Cn1cnc2sc3c(c2c1=O)CCC(NCc1cncnc1)C3` (stereo not drawn), the inhibition stood at 45%.

With `O=c1c2c3c(sc2ncn1Cc1cccc2ccccc12)CC(NCc1cccc(F)c1)CC3` (stereo not drawn), the inhibition was found to be 65%.

Consider `O=c1c2c3c(sc2ncn1Cc1ccccc1)CC(NC1CCc2ccccc21)CC3` (stereo not drawn), for which the inhibition came out at 59%.

For the molecule `COc1cccc(NC2CCc3c(sc4ncn(Cc5cccc6cccnc56)c(=O)c34)C2)c1` (stereo not drawn), the inhibition is 67%.

Regarding `O=c1c2c3c(sc2ncn1Cc1cccc2cccnc12)CC(NCC1CCOC1)CC3` (stereo not drawn), the inhibition is 60%.

For `O=c1c2c3c(sc2ncn1Cc1cccc(-c2ccccc2)c1)CC(NC1CCCc2ccccc21)CC3` (stereo not drawn), the inhibition was 22%.

In the case of `O=c1c2c3c(sc2ncn1Cc1cccc(-c2ccccc2)c1)CC(NCc1ccccc1Cl)CC3` (stereo not drawn), the inhibition was 39%.

In the case of `COc1ccccc1NC1CCc2c(sc3ncn(Cc4c(OC)ccc5ccccc45)c(=O)c23)C1` (stereo not drawn), the inhibition is 29%.

On to `O=c1c2c3c(sc2ncn1Cc1ccc2ccccc2c1)CC(NC1CCOCC1)CC3` (stereo not drawn), for which the inhibition was found to be 52%.

For the molecule `COc1ccc2ccccc2c1Cn1cnc2sc3c(c2c1=O)CCC(NCc1cncnc1)C3` (stereo not drawn), the inhibition is 33%.

Regarding `COc1ccc(Cn2cnc3sc4c(c3c2=O)CCC(NCc2cccc(F)c2)C4)c2ccccc12` (stereo not drawn), the inhibition is 59%.

In the case of `COc1cccc(CNC2CCc3c(sc4ncn(Cc5ccccc5)c(=O)c34)C2)c1` (stereo not drawn), the inhibition was 48%.

`COc1ccc(Cn2cnc3sc4c(c3c2=O)CCC(NCc2ccccc2F)C4)c2ccccc12` (stereo not drawn): the inhibition turned out to be 71%.

Regarding `Cc1noc(C)c1CNC1CCc2c(sc3ncn(Cc4cccc(-c5ccccc5)c4)c(=O)c23)C1` (stereo not drawn), the inhibition was 60%.

In the case of `COc1cccc(Cn2cnc3sc4c(c3c2=O)CCC(NCc2cncnc2)C4)c1` (stereo not drawn), the inhibition came to 18%.

As to `COc1ccc(Cn2cnc3sc4c(c3c2=O)CCC(NCCNC(C)=O)C4)c2ccccc12` (stereo not drawn), the inhibition worked out at 58%.

With `COc1ccc2ccccc2c1Cn1cnc2sc3c(c2c1=O)CCC(NC1CCCc2ccccc21)C3` (stereo not drawn), the inhibition came to 34%.

For `COc1ccc(Cn2cnc3sc4c(c3c2=O)CCC(NCC2CCOC2)C4)c2ccccc12` (stereo not drawn), the inhibition was determined as 70%.

Consider `COc1ccc(Cn2cnc3sc4c(c3c2=O)CCC(Nc2ccc3c(c2)OCO3)C4)c2ccccc12` (stereo not drawn), for which the inhibition is 38%.

Take `COc1cccc(CNC2CCc3c(sc4ncn(Cc5cccc(OC)c5)c(=O)c34)C2)c1` (stereo not drawn): the inhibition stood at 58%.

For the molecule `COc1ccc(CNC2CCc3c(sc4ncn(Cc5ccccc5)c(=O)c34)C2)cc1` (stereo not drawn), the inhibition is 45%.

`O=c1c2c3c(sc2ncn1Cc1cccc2cccnc12)CC(NCCN1CCCC1)CC3` (stereo not drawn): the inhibition turned out to be 29%.

For the molecule `N#Cc1ccc(CNC2CCc3c(sc4ncn(Cc5cccc6ccccc56)c(=O)c34)C2)cc1` (stereo not drawn), the inhibition was 66%.

Regarding `COc1ccc(NC2CCc3c(sc4ncn(Cc5ccc(OC)c6ccccc56)c(=O)c34)C2)cc1` (stereo not drawn), the inhibition is 41%.

As for `Cc1ccc(NC2CCc3c(sc4ncn(Cc5cccc(-c6ccccc6)c5)c(=O)c34)C2)cc1` (stereo not drawn), the inhibition is 27%.

As for `CC(=O)NCCNC1CCc2c(sc3ncn(Cc4cccc(-c5ccccc5)c4)c(=O)c23)C1` (stereo not drawn), the inhibition is 65%.

Consider `COc1ccc(Cn2cnc3sc4c(c3c2=O)CCC(Nc2ccc(C)cc2)C4)c2ccccc12` (stereo not drawn), for which the inhibition amounted to 35%.

As to `O=c1c2c3c(sc2ncn1Cc1ccc2ccccc2c1)CC(NC1CCCc2ccccc21)CC3` (stereo not drawn), the inhibition was 37%.

As to `COc1ccc2ccccc2c1Cn1cnc2sc3c(c2c1=O)CCC(Nc1ccc(F)cc1)C3` (stereo not drawn), the inhibition stood at 44%.

For `CC(=O)NCCNC1CCc2c(sc3ncn(Cc4ccc5ccccc5c4)c(=O)c23)C1` (stereo not drawn), the inhibition turned out to be 47%.

Turning to `N#Cc1ccc(CNC2CCc3c(sc4ncn(Cc5cccc(-c6ccccc6)c5)c(=O)c34)C2)cc1` (stereo not drawn), the inhibition was found to be 75%.

On to `COc1ccccc1Cn1cnc2sc3c(c2c1=O)CCC(NCCc1cccnc1)C3` (stereo not drawn), for which the inhibition was found to be 38%.

As to `COc1ccc2ccccc2c1Cn1cnc2sc(CCN(C)C)c(C)c2c1=O`, the inhibition was 30%.

Take `O=c1c2c3c(sc2ncn1Cc1ccc2ccccc2c1)CC(NCCN1CCCC1)CC3` (stereo not drawn): the inhibition was found to be 52%.

In the case of `O=c1c2c3c(sc2ncn1Cc1ccccc1)CC(NCCc1cccnc1)CC3` (stereo not drawn), the inhibition was determined as 27%.

`COc1cccc(CNC2CCc3c(sc4ncn(Cc5ccc6ccccc6c5)c(=O)c34)C2)c1` (stereo not drawn): the inhibition was 51%.

Turning to `O=c1c2c3c(sc2ncn1Cc1cccc2ccccc12)CC(NCc1ccccc1Cl)CC3` (stereo not drawn), the inhibition was determined as 46%.

Take `O=c1c2c3c(sc2ncn1Cc1ccccc1)CC(NCc1ccncc1)CC3` (stereo not drawn): the inhibition was found to be 33%.

Regarding `Cc1cccc(NC2CCc3c(sc4ncn(Cc5cccc(-c6ccccc6)c5)c(=O)c34)C2)c1` (stereo not drawn), the inhibition turned out to be 28%.

For `COc1cccc(Cn2cnc3sc4c(c3c2=O)CCC(NCc2ccncc2)C4)c1` (stereo not drawn), the inhibition was determined as 59%.

Turning to `COc1cccc(NC2CCc3c(sc4ncn(Cc5ccc6ccccc6c5)c(=O)c34)C2)c1` (stereo not drawn), the inhibition came to 37%.

On to `COc1ccc(Cn2cnc3sc4c(c3c2=O)CCC(NCCN2CCOCC2)C4)c2ccccc12` (stereo not drawn), for which the inhibition turned out to be 76%.

As to `COc1cccc(Cn2cnc3sc4c(c3c2=O)CCC(NC2CCc3ccccc32)C4)c1` (stereo not drawn), the inhibition was determined as 64%.

Regarding `Cc1noc(C)c1CNC1CCc2c(sc3ncn(Cc4ccc5ccccc5c4)c(=O)c23)C1` (stereo not drawn), the inhibition was 67%.

`O=c1c2c3c(sc2ncn1Cc1ccccc1)CC(NCc1ccccc1Cl)CC3` (stereo not drawn): the inhibition is 67%.

In the case of `O=c1c2c3c(sc2ncn1Cc1ccccc1)CC(NCCc1ccncc1)CC3` (stereo not drawn), the inhibition turned out to be 18%.

As for `COCCNC1CCc2c(sc3ncn(Cc4cccc5cccnc45)c(=O)c23)C1` (stereo not drawn), the inhibition was found to be 41%.

For the molecule `O=c1c2c3c(sc2ncn1Cc1ccc2ccccc2c1)CC(NCC1CCOC1)CC3` (stereo not drawn), the inhibition was 58%.

For `O=c1c2c3c(sc2ncn1Cc1cccc(-c2ccccc2)c1)CC(NC1CCc2ccccc21)CC3` (stereo not drawn), the inhibition amounted to 45%.

Consider `O=c1c2c3c(sc2ncn1Cc1cccc(-c2ccccc2)c1)CC(NCc1ccc(Cl)cc1)CC3` (stereo not drawn), for which the inhibition was 56%.

Consider `COc1ccccc1CCNC1CCc2c(sc3ncn(Cc4cccc(-c5ccccc5)c4)c(=O)c23)C1` (stereo not drawn), for which the inhibition was determined as 65%.

Take `O=c1c2c3c(sc2ncn1Cc1cccc2ccccc12)CC(NC1CCc2ccccc21)CC3` (stereo not drawn): the inhibition was 58%.

For the molecule `COc1ccccc1CCNC1CCc2c(sc3ncn(Cc4cccc5cccnc45)c(=O)c23)C1` (stereo not drawn), the inhibition is 63%.

For the molecule `COc1ccc2ccccc2c1Cn1cnc2sc3c(c2c1=O)CCC(NCc1ccc(C#N)cc1)C3` (stereo not drawn), the inhibition came out at 75%.

For `COc1ccccc1CCNC1CCc2c(sc3ncn(Cc4cccc5ccccc45)c(=O)c23)C1` (stereo not drawn), the inhibition is 60%.

In the case of `O=c1c2c3c(sc2ncn1Cc1cccc2ccccc12)CC(NCc1cccc(Cl)c1)CC3` (stereo not drawn), the inhibition came out at 60%.

For the molecule `O=c1c2c3c(sc2ncn1Cc1ccc2ccccc2c1)CC(NCc1ccccc1Cl)CC3` (stereo not drawn), the inhibition stood at 43%.

Turning to `O=c1c2c3c(sc2ncn1Cc1cccc2cccnc12)CC(NCCN1CCOCC1)CC3` (stereo not drawn), the inhibition was determined as 53%.

Turning to `O=c1c2c3c(sc2ncn1Cc1ccccc1)CC(NCc1cncnc1)CC3` (stereo not drawn), the inhibition came out at 18%.

As for `O=c1c2c3c(sc2ncn1Cc1cccc2ccccc12)CC(Nc1ccc(F)cc1)CC3` (stereo not drawn), the inhibition is 50%.

Turning to `O=c1c2c3c(sc2ncn1Cc1cccc2cccnc12)CC(NCc1cncnc1)CC3` (stereo not drawn), the inhibition was 75%.

In the case of `O=c1c2c3c(sc2ncn1Cc1ccc2ccccc2c1)CC(NCc1cccc(Cl)c1)CC3` (stereo not drawn), the inhibition is 49%.

As to `COc1cccc(Cn2cnc3sc4c(c3c2=O)CCC(NCCc2cccnc2)C4)c1` (stereo not drawn), the inhibition was 40%.

On to `O=c1c2c3c(sc2ncn1Cc1cccc2cccnc12)CC(Nc1ccc2c(c1)OCO2)CC3` (stereo not drawn), for which the inhibition turned out to be 76%.

With `O=c1c2c3c(sc2ncn1Cc1ccc2ccccc2c1)CC(NCc1ccc(Cl)cc1)CC3` (stereo not drawn), the inhibition came to 49%.

Take `O=c1c2c3c(sc2ncn1Cc1cccc2ccccc12)CC(NCc1ccccc1F)CC3` (stereo not drawn): the inhibition is 71%.

For `O=c1c2c3c(sc2ncn1Cc1cccc2cccnc12)CC(NCc1ccccc1F)CC3` (stereo not drawn), the inhibition is 49%.

As for `O=c1c2c3c(sc2ncn1Cc1cccc2cccnc12)CC(NC1CCCC1)CC3` (stereo not drawn), the inhibition stood at 30%.

On to `O=c1c2c3c(sc2ncn1Cc1cccc2cccnc12)CC(NC1CCOCC1)CC3` (stereo not drawn), for which the inhibition is 51%.

For `COc1ccccc1Cn1cnc2sc3c(c2c1=O)CCC(NCC1CCCO1)C3` (stereo not drawn), the inhibition amounted to 27%.

In the case of `COc1ccc2ccccc2c1Cn1cnc2sc3c(c2c1=O)CCC(NCc1cccc(Cl)c1)C3` (stereo not drawn), the inhibition is 50%.

As for `O=c1c2c3c(sc2ncn1Cc1ccccc1)CC(NCc1ccccc1)CC3` (stereo not drawn), the inhibition was 57%.

As for `COc1ccccc1Cn1cnc2sc3c(c2c1=O)CCC(NCc1c(C)nn(C)c1C)C3` (stereo not drawn), the inhibition worked out at 37%.

Consider `COc1cccc(Cn2cnc3sc4c(c3c2=O)CCC(NCC2CCCO2)C4)c1` (stereo not drawn), for which the inhibition came to 3%.

As to `COc1ccc(NC2CCc3c(sc4ncn(Cc5cccc6ccccc56)c(=O)c34)C2)cc1` (stereo not drawn), the inhibition is 52%.

`O=c1c2c3c(sc2ncn1Cc1cccc(-c2ccccc2)c1)CC(NCc1cccc(Cl)c1)CC3` (stereo not drawn): the inhibition is 43%.

Take `O=c1c2c3c(sc2ncn1Cc1ccccc1)CC(NCc1ccccn1)CC3` (stereo not drawn): the inhibition turned out to be 26%.

(Values after ChEMBL document CHEMBL4004822, “Thienopyrimidinone Based Sirtuin-2 (SIRT2)-Selective Inhibitors Bind in the Ligand Induced Selectivity Pocket” (J Med Chem, 2017).)
